Broadly, the MIC is the lowest concentration that inhibits growth of the organism.

Drawing on ChEMBL document CHEMBL1143542, “Structure-activity relationships of bivalent aminoglycosides and evaluation of their microbiological activities” (2005), this text covers MIC and Activity for three compounds.

Test [1] has as its system Pseudomonas aeruginosa. As to the kind of experiment: Minimum inhibitory concentration against Pseudomonas aeruginosa PAE_NUH20. It counts as functional. The method in brief:
(§1)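 Broth microdilution following CLSI M100-S12. Stocks were 10 mg/mL in water, diluted in Mueller–Hinton broth to a top level of 128, then serially 2-fold in plates. Bacteria in cation-adjusted Mueller–Hinton broth were mixed 1:1 with drug and incubated 16–20 h at 35 °C. MIC was the lowest concentration with no visible growth. Run in duplicate with no-antibiotic and no-inoculum (sterility) controls.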

For test [2], the system named is Pseudomonas aeruginosa. As to the kind of experiment: Minimum inhibitory concentration against Pseudomonas aeruginosa ATCC 27853. It counts as functional. The method in brief: as §1
The test system of test [3] is Enterococcus faecalis. The test is described as follows: In vitro minimum inhibitory concentration against Enterococcus faecalis 29212. It counts as functional. The method in brief: as §1
Test [4] concerns Pseudomonas aeruginosa. As to the kind of experiment: Minimum inhibitory concentration against Pseudomonas aeruginosa PAE_NUH25. Format: functional. The method in brief:
as §1

For test [5], the system named is Pseudomonas aeruginosa. The test is described as follows: Minimum inhibitory concentration against Pseudomonas aeruginosa PAE_NUH24. Format: functional. The method in brief: as §1
The test system of test [6] is Staphylococcus aureus. The test is described as follows: In vitro minimum inhibitory concentration against Staphylococcus aureus MRSA 3359. Format: functional. The procedure, abridged:
as §1

Test [7] has as its system Pseudomonas aeruginosa. As to the kind of experiment: Minimum inhibitory concentration against Pseudomonas aeruginosa PAE_NUH23. It counts as functional. The procedure, abridged:
as §1

Test [8] concerns Pseudomonas aeruginosa. The test is described as follows: Minimum inhibitory concentration against Pseudomonas aeruginosa PAE_NUH22. Format: functional. The method in brief: as §1
The subject of test [9] is Pseudomonas aeruginosa. As to the kind of experiment: Minimum inhibitory concentration against Pseudomonas aeruginosa PAE_NUH07. Format: functional. The method in brief:
as §1

Test [10] relates to Staphylococcus aureus. The test is described as follows: In vitro minimum inhibitory concentration against Staphylococcus aureus ATCC 29213. It counts as functional. The method in brief: as §1
Test [11] deals with Pseudomonas aeruginosa. As to the kind of experiment: In vitro minimum inhibitory concentration against Pseudomonas aeruginosa ATCC 27853. Format: functional. The method in brief:
as §1

The subject of test [12] is Pseudomonas aeruginosa. The test is described as follows: Minimum inhibitory concentration against Pseudomonas aeruginosa PAE_NUH02. It counts as functional. The method in brief:
as §1

Test [13] relates to Pseudomonas aeruginosa. As to the kind of experiment: Minimum inhibitory concentration against Pseudomonas aeruginosa PAE_NUH01. It counts as functional. The method in brief:
as §1

The subject of test [14] is Pseudomonas aeruginosa. As to the kind of experiment: Minimum inhibitory concentration against Pseudomonas aeruginosa PAE_NUH06. It counts as functional. The method in brief: as §1
Test [15] concerns Pseudomonas aeruginosa. The test is described as follows: Minimum inhibitory concentration against Pseudomonas aeruginosa PAE_NUH05. It counts as functional. The method in brief: as §1
Test [16] concerns Pseudomonas aeruginosa. As to the kind of experiment: Minimum inhibitory concentration against Pseudomonas aeruginosa PAE_NUH04. It counts as functional. The method in brief: as §1
Test [17] deals with Pseudomonas aeruginosa. As to the kind of experiment: Minimum inhibitory concentration against Pseudomonas aeruginosa PAE_NUH18. It counts as functional. The method in brief:
as §1

Test [18] relates to Pseudomonas aeruginosa. As to the kind of experiment: In vitro minimum inhibitory concentration against Pseudomonas aeruginosa PAO-1. It counts as functional. The method in brief: as §1
The subject of test [19] is Pseudomonas aeruginosa. As to the kind of experiment: Minimum inhibitory concentration against Pseudomonas aeruginosa PAE_NUH17. It counts as functional. The procedure, abridged: as §1
Test [20] has as its system Escherichia coli. The test is described as follows: In vitro minimum inhibitory concentration against Escherichia coli ATCC 25922. It counts as functional. The method in brief: as §1
For test [21], the system named is Pseudomonas aeruginosa. As to the kind of experiment: Minimum inhibitory concentration against Pseudomonas aeruginosa PAE_NUH19. Format: functional. The method in brief: as §1
For test [22], the system named is Pseudomonas aeruginosa. The test is described as follows: Minimum inhibitory concentration against Pseudomonas aeruginosa PAE_NUH03. Format: functional. The method in brief:
as §1

The subject of test [23] is Pseudomonas aeruginosa. The test is described as follows: Minimum inhibitory concentration against Pseudomonas aeruginosa PAE_NUH21. It counts as functional. The method in brief: as §1
The test system of test [24] is Pseudomonas aeruginosa. The test is described as follows: Susceptibility testing against Pseudomonas aeruginosa PAE_NUH02; R=Resistant. Format: functional, organism-based. The procedure, abridged: (§2)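 Disk diffusion susceptibility profiling of P. aeruginosa reference and clinical isolates against empirically used antipseudomonal antibiotics. Each isolate was categorised as susceptible, intermediate or resistant.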

In test [25] the test system is Pseudomonas aeruginosa. The test is described as follows: Susceptibility testing against Pseudomonas aeruginosa PAE_NUH01; R=Resistant. Format: functional, organism-based. The method in brief:
as §2

In test [26] the test system is Pseudomonas aeruginosa. As to the kind of experiment: Susceptibility testing against Pseudomonas aeruginosa PAE_NUH05; S=Susceptible. It counts as functional, organism-based. The procedure, abridged: (§3)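 Disk diffusion susceptibility profiling against a panel of empirically used antipseudomonal antibiotics. Each strain was categorised as susceptible (S) or intermediate (I).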

Test [27] has as its system Pseudomonas aeruginosa. The test is described as follows: Susceptibility testing against Pseudomonas aeruginosa PAE_NUH23; S=Susceptible. It counts as functional, organism-based. The procedure, abridged:
as §3

Test [28] has as its system Pseudomonas aeruginosa. The test is described as follows: Susceptibility testing against Pseudomonas aeruginosa PAE_NUH24; S=Susceptible. It counts as functional, organism-based. The method in brief:
as §3

Test [29] has as its system Pseudomonas aeruginosa. The test is described as follows: Susceptibility testing against Pseudomonas aeruginosa PAE_NUH17; S=Susceptible. Format: functional, organism-based. The procedure, abridged: as §3
Test [30] deals with Pseudomonas aeruginosa. The test is described as follows: Susceptibility testing against Pseudomonas aeruginosa PAE_NUH04; S=Susceptible. It counts as functional, organism-based. The procedure, abridged:
as §3

Test [31] has as its system Pseudomonas aeruginosa. As to the kind of experiment: Susceptibility testing against Pseudomonas aeruginosa ATCC 27853; S=Susceptible. It counts as functional, organism-based. The procedure, abridged:
as §3

The test system of test [32] is Pseudomonas aeruginosa. As to the kind of experiment: Susceptibility testing against Pseudomonas aeruginosa PAE_NUH19; S=Susceptible. Format: functional, organism-based. The method in brief: as §3
Test [33] deals with Pseudomonas aeruginosa. As to the kind of experiment: Susceptibility testing against Pseudomonas aeruginosa PAE_NUH20; S=Susceptible. Format: functional, organism-based. The procedure, abridged: as §3
For test [34], the system named is Pseudomonas aeruginosa. As to the kind of experiment: Susceptibility testing against Pseudomonas aeruginosa PAE_NUH21; S=Susceptible. Format: functional, organism-based. The method in brief: as §3
The test system of test [35] is Pseudomonas aeruginosa. The test is described as follows: Susceptibility testing against Pseudomonas aeruginosa PAE_NUH18; S=Susceptible. Format: functional, organism-based. The procedure, abridged: as §3
Test [36] deals with Pseudomonas aeruginosa. The test is described as follows: Susceptibility testing against Pseudomonas aeruginosa PAE_NUH03; S=Susceptible. Format: functional, organism-based. The procedure, abridged: as §3
The test system of test [37] is Pseudomonas aeruginosa. As to the kind of experiment: Susceptibility testing against Pseudomonas aeruginosa PAE_NUH07; R=Resistant. Format: functional, organism-based. The method in brief: as §2
For test [38], the system named is Pseudomonas aeruginosa. The test is described as follows: Susceptibility testing against Pseudomonas aeruginosa PAE_NUH06; S=Susceptible. Format: functional, organism-based. The procedure, abridged:
as §3

Test [39] has as its system Pseudomonas aeruginosa. The test is described as follows: Susceptibility testing against Pseudomonas aeruginosa PAE_NUH25; S=Susceptible. Format: functional, organism-based. The procedure, abridged:
as §3

For test [40], the system named is Pseudomonas aeruginosa. As to the kind of experiment: Susceptibility testing against Pseudomonas aeruginosa PAE_NUH22; S=Susceptible. It counts as functional, organism-based. The procedure, abridged: as §3
The subject of test [41] is Pseudomonas aeruginosa. As to the kind of experiment: In vitro minimum inhibitory concentration against Pseudomonas aeruginosa PAO-1 Minimum inhibitory concentration against Pseudomonas aeruginosa PAO-1. Format: functional. The procedure, abridged:
as §1

Molecules are shown by their SMILES. ≈ marks a conversion by molar mass, not a printed value.

`CN(CCCCN(C)C[C@@H](O)CO[C@@H]1[C@@H](O)[C@H](N)C[C@H](N)[C@H]1O[C@H]1O[C@H](CN)[C@@H](O)[C@H](O)[C@H]1N)C[C@@H](O)CO[C@@H]1[C@@H](O)[C@H](N)C[C@H](N)[C@H]1O[C@H]1O[C@H](CN)[C@@H](O)[C@H](O)[C@H]1N`: the minimum inhibitory concentration (MIC) in test [1] is 16 µg/mL (≈ 18.3 µM); in test [2], 8 µg/mL (≈ 9.16 µM); in [3], above 50 µg/mL; in test [4] it was 8 µg/mL (≈ 9.16 µM); in test [5], 32 µg/mL (≈ 36.7 µM); in [6], 16 µg/mL (≈ 18.3 µM). The MIC in [7] is above 32 µg/mL; in test [8], 8 µg/mL (≈ 9.16 µM); in test [9] it was 6.3 µg/mL (≈ 7.22 µM); in [10], 1 µg/mL (≈ 1.15 µM); in test [11], 8 µg/mL (≈ 9.16 µM); in [12] it was 6.3 µg/mL (≈ 7.22 µM). Besides, the MIC is 12.5 µg/mL (≈ 14.3 µM) in test [13]; 12.5 µg/mL (≈ 14.3 µM) in test [14]; 6.3 µg/mL (≈ 7.22 µM) in [15]; 6.3 µg/mL (≈ 7.22 µM) in test [16]; 16 µg/mL (≈ 18.3 µM) in [17]; 8 µg/mL (≈ 9.16 µM) in test [18]. The minimum inhibitory concentration (MIC) in [19] is above 32 µg/mL; in test [20], 4 µg/mL (≈ 4.58 µM); in test [21] it was 16 µg/mL (≈ 18.3 µM); in test [22], 6.3 µg/mL (≈ 7.22 µM); in [23], 16 µg/mL (≈ 18.3 µM).

Take `CCN1CCN(C(=O)N[C@@H](C(=O)N[C@@H]2C(=O)N3[C@@H]2SC(C)(C)[C@@H]3C(=O)O)c2ccccc2)C(=O)C1=O.C[C@]1(Cn2ccnn2)[C@H](C(=O)O)N2C(=O)C[C@H]2S1(=O)=O`: the Activity entry is “Resistant” in test [24]; “Resistant” in [25]; “Susceptible” in test [26]; “Susceptible” in test [27]; “Susceptible” in [28]; “Susceptible” in test [29]. In addition, the Activity entry in test [30], in test [31], in test [32], in test [33], in test [34] and in test [35] was “Susceptible” throughout. Besides, the Activity result in [36] was “Susceptible”; in [37], “Resistant”; in test [38] it was “Susceptible”; in [39] it was “Susceptible”; in [40], “Susceptible”.

For `NC[C@H]1O[C@H](O[C@H]2[C@H](OC[C@H](O)CNCCCCNC[C@@H](O)CO[C@@H]3[C@@H](O)[C@H](N)C[C@H](N)[C@H]3O[C@H]3O[C@H](CN)[C@@H](O)[C@H](O)[C@H]3N)[C@@H](O)[C@H](N)C[C@@H]2N)[C@H](N)[C@@H](O)[C@@H]1O`, the minimum inhibitory concentration (MIC) was 16 µg/mL (≈ 18.9 µM) in test [1]; 1 µg/mL (≈ 1.18 µM) in test [2]; above 50 µg/mL in test [3]; 8 µg/mL (≈ 9.47 µM) in test [4]; 16 µg/mL (≈ 18.9 µM) in test [5]; 16 µg/mL (≈ 18.9 µM) in test [6]. Further, the MIC was 16 µg/mL (≈ 18.9 µM) in test [7]; 16 µg/mL (≈ 18.9 µM) in test [8]; 3.1 µg/mL (≈ 3.67 µM) in [9]; 1 µg/mL (≈ 1.18 µM) in test [10]; 4 µg/mL (≈ 4.73 µM) in test [11]; 6.3 µg/mL (≈ 7.46 µM) in test [12]. For the same compound, the MIC in [13] stood at 6.3 µg/mL (≈ 7.46 µM); in [14] it was 6.3 µg/mL (≈ 7.46 µM); in test [41], 2 µg/mL (≈ 2.37 µM); in [15], 3.1 µg/mL (≈ 3.67 µM); in [16], 3.1 µg/mL (≈ 3.67 µM); in [17], 8 µg/mL (≈ 9.47 µM). The MIC in test [19] is 32 µg/mL (≈ 37.9 µM); in test [20], 4 µg/mL (≈ 4.73 µM); in [21], 8 µg/mL (≈ 9.47 µM); in test [22], 6.3 µg/mL (≈ 7.46 µM); in test [23], 16 µg/mL (≈ 18.9 µM).
